Assay results from paper PMC12086512 (Protein Science : A Publication of the Protein Society, 2025).

Tests used:
T. parva sporozoites = test: In vitro sporozoite neutralization assay with bovine PBMCs; assay type: cell-based, Theileria parva; conditions: exact values not determined due to incomplete fitting
bovine serum albumin = test: ELISA, negative control protein BSA; assay type: binding; conditions: serial dilutions of Fab
Summary of the method: (§1)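 Proteins coated overnight at 4°C in PBS: full-length C-His p67 (Expi293, Ni-NTA), p67 fragments (E. coli BL21(DE3), GST/6xHis fusion, glutathione resin, TEV cleavage where needed), ubiquitin or BSA. Fab detected with HRP anti-FLAG, IgG with HRP anti-Fc. Eight washes with PBS/0.25% Tween 20 between steps. TMB 2 min, stopped with 1.0 M phosphoric acid, A450 read.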

[1] = tested on: His‐p67C (p67 residues 572–651); test: ELISA, binding to immobilized p67C; set-up: species or system Theileria parva; conditions: 50 nM antibody
Summary of the method: as §1

ubiquitin = test: ELISA, negative control protein ubiquitin; assay type: binding; conditions: serial dilutions of Fab
Summary of the method: as §1

p67^1 (residues 572–612) = test: ELISA, binding to p67^1; set-up: species or system Theileria parva; conditions: 50 nM antibody
Summary of the method: as §1

full‐length p67 = test: ELISA, binding to full-length p67; set-up: species or system Theileria parva; conditions: 50 nM antibody
Summary of the method: as §1

B1: Fab B11: phage-derived synthetic human Fab binding p67C, neutralizes T. parva sporozoites (antibody, V domains shown)
VH: EVQLVESGGGLVQPGGSLRLSCAASGFNISSSSIHWVRQAPGKGLEWVASISPYYSSTSYADSVKGRFTISADTSKNTAYLQMNSLRAEDTAVYYCARGPGYAMDYWGQGTLVTVSS
VL: DIQMTQSPSSLSASVGDRVTITCRASQSVSSAVAWYQQKPGKAPKLLIYSASSLYSGVPSRFSGSRSGTDFTLTISSLQPEDFATYYCQQYYYAPITFGQGTKVEIK
Q: What does the source list for B1?
A: Fold less neutralizing potency than IgGs B11 and 21.4 (T. parva sporozoites): roughly 10 fold; Binding to control protein bovine serum albumin (bovine serum albumin): no detectable binding; Binding to p67C [1]: bound; Binding to control protein ubiquitin (ubiquitin): no detectable binding; Binding to p67^1 (p67^1 (residues 572–612)): bound; Binding to full-length p67 (full‐length p67): bound
